Measurements taken from ChEMBL document CHEMBL3046621, “Fungicidal sesquiterpene dialdehyde cinnamates from Pseudowintera axillaris” (2006).

Tests used:
Assay type in all cases: functional
[1] = test system: Puccinia graminis f. tritici; test: Antifungal activity against Puccinia graminis f. tritici assessed as inhibition of wheat stem rust disease on wheat cultivar Yuma at 100 ppm measured 24 hr post fungal inoculation relative to untreated control
Summary of the method: (§1)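 Whole-plant protectant test: pure compounds in acetone, serially diluted in acetone to 6.25, 25 or 100 ppm and applied to plants.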

Phytophthora infestans [2] = test: Antifungal activity against Phytophthora infestans assessed as inhibition of late tomato blight disease on tomato cultivar Rutgers plants at 6.25 ppm measured 24 hr post fungal inoculation relative to untreated control; summary of the method: as §1
[3] = test system: Puccinia graminis f. tritici; test: Antifungal activity against Puccinia graminis f. tritici assessed as inhibition of wheat stem rust disease on wheat cultivar Yuma at 6.25 ppm measured 24 hr post fungal inoculation relative to untreated control; summary of the method: as §1
Zymoseptoria tritici [4] = test: Antifungal activity against Zymoseptoria tritici assessed as inhibition of wheat leaf spot disease on wheat cultivar Yuma at 100 ppm measured 24 hr post fungal inoculation relative to untreated control; summary of the method: as §1
Parastagonospora nodorum [5] = test: Antifungal activity against Phaeosphaeria nodorum assessed as inhibition of glume blotch disease on wheat cultivar Yuma plants at 100 ppm measured 24 hr post fungal inoculation relative to untreated control; summary of the method: as §1
Phytophthora infestans [6] = test: Antifungal activity against Phytophthora infestans assessed as inhibition of late tomato blight disease on tomato cultivar Rutgers plants at 100 ppm measured 24 hr post fungal inoculation relative to untreated control; summary of the method: as §1
Zymoseptoria tritici [7] = test: Antifungal activity against Zymoseptoria tritici assessed as inhibition of wheat leaf spot disease on wheat cultivar Yuma at 25 ppm measured 24 hr post fungal inoculation relative to untreated control; summary of the method: as §1
Plasmopara viticola [8] = test: Antifungal activity against Plasmopara viticola assessed as inhibition of grape downy mildew disease on vines cultivar Carignane plants at 25 ppm measured 24 hr post fungal inoculation relative to untreated control; summary of the method: as §1
Zymoseptoria tritici [9] = test: Antifungal activity against Zymoseptoria tritici assessed as inhibition of wheat leaf spot disease on wheat cultivar Yuma at 6.25 ppm measured 24 hr post fungal inoculation relative to untreated control; summary of the method: as §1
Plasmopara viticola [10] = test: Antifungal activity against Plasmopara viticola assessed as inhibition of grape downy mildew disease on vines cultivar Carignane plants at 6.25 ppm measured 24 hr post fungal inoculation relative to untreated control; summary of the method: as §1
[11] = test system: Puccinia graminis f. tritici; test: Antifungal activity against Puccinia graminis f. tritici assessed as inhibition of wheat stem rust disease on wheat cultivar Yuma at 25 ppm measured 24 hr post fungal inoculation relative to untreated control; summary of the method: as §1
Plasmopara viticola [12] = test: Antifungal activity against Plasmopara viticola assessed as inhibition of grape downy mildew disease on vines cultivar Carignane plants at 100 ppm measured 24 hr post fungal inoculation relative to untreated control; summary of the method: as §1
Parastagonospora nodorum [13] = test: Antifungal activity against Phaeosphaeria nodorum assessed as inhibition of glume blotch disease on wheat cultivar Yuma plants at 6.25 ppm measured 24 hr post fungal inoculation relative to untreated control; summary of the method: as §1
Parastagonospora nodorum [14] = test: Antifungal activity against Phaeosphaeria nodorum assessed as inhibition of glume blotch disease on wheat cultivar Yuma plants at 25 ppm measured 24 hr post fungal inoculation relative to untreated control; summary of the method: as §1
Phytophthora infestans [15] = test: Antifungal activity against Phytophthora infestans assessed as inhibition of late tomato blight disease on tomato cultivar Rutgers plants at 25 ppm measured 24 hr post fungal inoculation relative to untreated control; summary of the method: as §1
Phytophthora infestans [16] = test: Antifungal activity against Phytophthora infestans assessed as inhibition of late tomato blight disease on tomato cultivar Rutgers plants at 100 ppm measured 96 hr post fungal inoculation relative to untreated control; summary of the method: as §1
Plasmopara viticola [17] = test: Antifungal activity against Plasmopara viticola assessed as inhibition of grape downy mildew disease on vines cultivar Carignane plants at 100 ppm measured 96 hr post fungal inoculation relative to untreated control; summary of the method: as §1
Plasmopara viticola [18] = test: Antifungal activity against Plasmopara viticola assessed as inhibition of grape downy mildew disease on vines cultivar Carignane plants at 25 ppm measured 96 hr post fungal inoculation relative to untreated control; summary of the method: as §1
Parastagonospora nodorum [19] = test: Antifungal activity against Phaeosphaeria nodorum assessed as inhibition of glume blotch disease on wheat cultivar Yuma plants at 100 ppm measured 96 hr post fungal inoculation relative to untreated control; summary of the method: as §1
Parastagonospora nodorum [20] = test: Antifungal activity against Phaeosphaeria nodorum assessed as inhibition of glume blotch disease on wheat cultivar Yuma plants at 25 ppm measured 96 hr post fungal inoculation relative to untreated control; summary of the method: as §1
Phytophthora infestans [21] = test: Antifungal activity against Phytophthora infestans assessed as inhibition of late tomato blight disease on tomato cultivar Rutgers plants at 25 ppm measured 96 hr post fungal inoculation relative to untreated control; summary of the method: as §1

Structure (SMILES) | inhibition at 100 ppm [1] [%] | inhibition at 6.25 ppm (Phytophthora infestans [2]) [%] | inhibition at 6.25 ppm [3] [%] | inhibition at 100 ppm (Zymoseptoria tritici [4]) [%] | inhibition at 100 ppm (Parastagonospora nodorum [5]) [%] | inhibition at 100 ppm (Phytophthora infestans [6]) [%] | inhibition at 25 ppm (Zymoseptoria tritici [7]) [%] | inhibition at 25 ppm (Plasmopara viticola [8]) [%] | inhibition at 6.25 ppm (Zymoseptoria tritici [9]) [%] | inhibition at 6.25 ppm (Plasmopara viticola [10]) [%] | inhibition at 25 ppm [11] [%] | inhibition at 100 ppm (Plasmopara viticola [12]) [%] | inhibition at 6.25 ppm (Parastagonospora nodorum [13]) [%] | inhibition at 25 ppm (Parastagonospora nodorum [14]) [%] | inhibition at 25 ppm (Phytophthora infestans [15]) [%] | also measured
C=C1[C@@H]2[C@@H](O)C=C3[C@@H](OC)O[C@@H](OC)[C@@H]3[C@@]2(C)[C@H](OC(=O)CCc2ccccc2)C[C@@H]1C | 9 | 0 | 42 | 90 | 0 | 0 | 17 | 0 | 0 | 0 | 9 | 0 | 0 | 0 | 0 | –
C=C1[C@@H]2[C@@H](O)C=C3[C@@H](OC)O[C@@H](OC)[C@@H]3[C@@]2(C)[C@H](O)C[C@@H]1C | 0 | – | – | 11 | 0 | 0 | – | – | – | – | – | 0 | – | – | – | –
C=C1[C@@H](C)C[C@@H](OC(=O)/C=C/c2ccccc2)[C@]2(C)[C@@H](C=O)C(C=O)=CC[C@@H]12 [Paxidal] | 0 | – | – | 7 | 17 | 69 | 0 | 23 | – | – | 0 | 51 | – | 0 | 57 | inhibition at 100 ppm (Phytophthora infestans [16]): 9%; inhibition at 100 ppm (Plasmopara viticola [17]): 0%; inhibition at 25 ppm (Plasmopara viticola [18]): 0%; inhibition at 100 ppm (Parastagonospora nodorum [19]): 18%; inhibition at 25 ppm (Parastagonospora nodorum [20]): 0%; inhibition at 25 ppm (Phytophthora infestans [21]): 18%
C=C1[C@@H]2[C@@H](OC)C=C3[C@@H](OC)O[C@@H](OC)[C@@H]3[C@@]2(C)[C@H](O)C[C@@H]1C | 0 | – | – | 0 | 0 | 0 | – | – | – | – | – | 0 | – | – | – | –
C=C1[C@@H]2[C@@H](O)C=C(C=O)[C@H](C=O)[C@@]2(C)[C@H](OC(=O)/C=C/c2ccccc2)C[C@@H]1C | 85 | 74 | 4 | 0 | 96 | 100 | 0 | 19 | 0 | 2 | 15 | 89 | 33 | 73 | 91 | –
C=C1[C@@H]2[C@@H](O)C=C3[C@@H](OC)O[C@@H](OC)[C@@H]3[C@@]2(C)[C@H](OC(=O)/C=C/c2ccccc2)C[C@@H]1C | 7 | 0 | 0 | 78 | 0 | 0 | 33 | 0 | 43 | 0 | 4 | 0 | 0 | 0 | 0 | –
